ChEMBL document CHEMBL1137403, “Discovery of 2-[4-{{2-(2S,5R)-2-cyano-5-ethynyl-1-pyrrolidinyl]-2-oxoethyl]amino]- 4-methyl-1-piperidinyl]-4-pyridinecarboxylic acid (ABT-279): a very potent, selective, effective, and well-tolerated inhibitor of dipeptidyl peptidase-IV, useful for the treatment of diabetes” (J Med Chem, 2006)
Calls of active or inactive are those of the source. The rule behind the calls is not given here.

Experiments:
[1] = molecular target: Dipeptidyl peptidase 4 (Rattus norvegicus) (UniProt P14740); test: Inhibition of Zucker rat plasma DPP4 after 4 hrs at 1 mg/kg; format: functional, organism-based; set-up: dose 1 mg/kg
Method in brief: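 Female Zucker diabetic fatty rats, 10 weeks old, fasted overnight, then given a single oral dose of 1 mg/kg or vehicle. Plasma DPP-IV activity inhibition and plasma drug level were measured 4 h post-dose, at the point when the rats were given free access to a liquid mixed meal (Ensure).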

Cytochrome P450 2D6 = Cytochrome P450 2D6 (Homo sapiens, UniProt P10635); test: Inhibition of CYP2D6; format: ADME
Cytochrome P450 3A4 = Cytochrome P450 3A4 (Homo sapiens, UniProt P08684); test: Inhibition of CYP3A4; format: ADME
[2] = AUC (0-24h) in rat; format: ADME, organism-based; set-up: time < 24 hr; conditions: plasma
Dipeptidyl peptidase 2 = Dipeptidyl peptidase 2 (Homo sapiens, UniProt Q9UHL4); test: Inhibition of DPP7
Rattus norvegicus [3] = organism: Rattus norvegicus; test: Reduction in glucagon level in Zucker rat after 30 mins relative to control; format: functional; set-up: scale not given: the % may be the effect or the level left
Method in brief: (§1)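 Female ZDF rats, 10 weeks old, fasted overnight, then dosed orally with vehicle or drug. Four hours after dosing (t = 0) they had free access for 4 h to a liquid mixed meal (Ensure). Plasma was sampled for drug level, active GLP-1, insulin, glucagon and glucose.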

[4] = AUC in Beagle dog at 2.5 mg/kg, iv; format: ADME, organism-based, Canis lupus familiaris; set-up: dose 2.5 mg/kg, route intravenous; conditions: plasma
Method in brief: (§2)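 Single intravenous dose. Plasma drug exposure is reported as area under the curve in µg-hr/mL. It is listed in the same table as T1/2, Vss, Vβ and plasma clearance (CLp).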

Canis familiaris = test: Hemodynamic activity in dog upto 28 ug/ml, iv; format: functional, organism-based; conditions: Canis lupus familiaris
Method in brief: (§3)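 Hemodynamic and electrocardiographic profile recorded in anesthetized rats or dogs given the drug intravenously, at plasma concentrations up to 28 µg/mL.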

Prolyl endopeptidase FAP = molecular target: T1, Prolyl endopeptidase FAP (Homo sapiens, UniProt Q12884); test: Inhibition of FAPalpha
T1 sequence (Q12884 whole entry): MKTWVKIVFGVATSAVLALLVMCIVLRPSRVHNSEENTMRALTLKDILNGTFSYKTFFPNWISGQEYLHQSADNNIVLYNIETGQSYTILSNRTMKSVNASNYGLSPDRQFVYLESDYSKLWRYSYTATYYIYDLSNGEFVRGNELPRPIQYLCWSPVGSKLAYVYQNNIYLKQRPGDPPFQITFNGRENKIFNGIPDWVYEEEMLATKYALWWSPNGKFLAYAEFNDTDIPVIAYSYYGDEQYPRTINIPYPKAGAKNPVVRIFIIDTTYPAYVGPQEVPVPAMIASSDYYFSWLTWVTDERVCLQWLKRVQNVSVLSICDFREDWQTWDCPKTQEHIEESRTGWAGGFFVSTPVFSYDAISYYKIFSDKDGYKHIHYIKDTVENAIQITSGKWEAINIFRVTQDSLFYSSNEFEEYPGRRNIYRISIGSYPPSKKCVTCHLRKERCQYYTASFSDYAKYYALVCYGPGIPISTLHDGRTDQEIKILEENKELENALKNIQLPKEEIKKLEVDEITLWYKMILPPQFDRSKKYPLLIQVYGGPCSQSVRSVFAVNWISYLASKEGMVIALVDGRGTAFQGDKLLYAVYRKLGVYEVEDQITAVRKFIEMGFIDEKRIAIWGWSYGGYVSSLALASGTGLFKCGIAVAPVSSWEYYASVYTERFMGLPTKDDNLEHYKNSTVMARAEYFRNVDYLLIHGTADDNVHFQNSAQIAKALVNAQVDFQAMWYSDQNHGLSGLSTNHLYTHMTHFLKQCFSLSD

[5] = AUC in cynomolgus monkey at 2.5 mg/kg, po; format: ADME, organism-based, Macaca fascicularis; set-up: dose 2.5 mg/kg, route oral; conditions: plasma
Dipeptidyl peptidase 8 = Dipeptidyl peptidase 8 (Homo sapiens, UniProt Q6V1X1)
Mus musculus = test: Clastogenicity in mouse upto 2000 mg/kg; format: functional, organism-based; set-up: dose 2000 mg/kg
Method in brief: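 Murine in vivo clastogenicity test, dosed at up to 2000 mg/kg.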

[6] = Oral bioavailability in Beagle dog at 2.5 mg/kg, po; format: ADME, organism-based, Canis lupus familiaris; conditions: in vivo
[7] = Half life in Sprague-Dawley rat at 5 mg/kg, po; format: ADME, organism-based; set-up: dose 5 mg/kg, route oral; conditions: in vivo
Rattus norvegicus [8] = organism: Rattus norvegicus; test: Increase in insulin level in Zucker rat after 10 mins relative to control; format: functional; method in brief: as §1
[9] = Cmax in cynomolgus monkey at 2.5 mg/kg, po; format: ADME, organism-based, Macaca fascicularis; set-up: dose 2.5 mg/kg, route oral; conditions: in vivo
[10] = Volume of distribution in terminal phase in Beagle dog at 2.5 mg/kg, iv; format: ADME, organism-based, Canis lupus familiaris; set-up: dose 2.5 mg/kg, route intravenous; conditions: in vivo, read-out: Vbeta
Rattus norvegicus [11] = test: Electrocardiographic activity in rat upto 28 ug/ml, iv; format: functional, organism-based; method in brief: as §3
[12] = AUC in Sprague-Dawley rat at 5 mg/kg, iv; format: ADME, organism-based; set-up: dose 5 mg/kg, route intravenous; conditions: plasma; method in brief: as §2
Prolyl endopeptidase = molecular target: T2, Prolyl endopeptidase (Homo sapiens, UniProt P48147); test: Inhibition of POP
T2 sequence (P48147 whole entry): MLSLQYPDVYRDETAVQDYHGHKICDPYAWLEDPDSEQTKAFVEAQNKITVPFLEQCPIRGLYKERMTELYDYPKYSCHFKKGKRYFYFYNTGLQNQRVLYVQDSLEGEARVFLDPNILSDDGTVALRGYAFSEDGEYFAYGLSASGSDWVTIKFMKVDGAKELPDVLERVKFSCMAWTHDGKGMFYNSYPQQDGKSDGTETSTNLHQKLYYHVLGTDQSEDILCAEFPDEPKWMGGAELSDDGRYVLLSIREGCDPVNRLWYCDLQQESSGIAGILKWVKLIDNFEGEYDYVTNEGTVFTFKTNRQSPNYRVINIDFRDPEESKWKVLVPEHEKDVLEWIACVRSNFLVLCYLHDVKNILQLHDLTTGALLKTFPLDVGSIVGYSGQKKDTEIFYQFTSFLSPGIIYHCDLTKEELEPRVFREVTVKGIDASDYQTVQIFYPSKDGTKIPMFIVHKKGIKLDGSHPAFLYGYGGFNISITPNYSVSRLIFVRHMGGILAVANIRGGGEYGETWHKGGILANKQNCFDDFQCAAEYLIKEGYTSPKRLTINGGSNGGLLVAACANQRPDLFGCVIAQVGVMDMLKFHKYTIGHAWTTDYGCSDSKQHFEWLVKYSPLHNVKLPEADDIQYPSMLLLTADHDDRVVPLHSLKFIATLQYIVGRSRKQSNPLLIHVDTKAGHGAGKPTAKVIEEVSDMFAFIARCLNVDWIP

Rattus norvegicus [13] = organism: Rattus norvegicus; test: GLP1 level in Zucker rat after 10 mins; format: functional; method in brief: as §1
[14] = Volume of distribution in terminal phase in Sprague-Dawley rat at 5 mg/kg, iv; format: ADME, organism-based; set-up: dose 5 mg/kg, route intravenous; conditions: in vivo, read-out: Vbeta
[15] = Drug level in Zucker rat plasma after 4 hrs at 1 mg/kg; format: ADME, organism-based; set-up: dose 1 mg/kg; conditions: read-out: Drug uptake; method in brief: as §1
[16] = Half life in cynomolgus monkey at 2.5 mg/kg, po; format: ADME, organism-based, Macaca fascicularis; set-up: dose 2.5 mg/kg, route oral; conditions: in vivo
[17] = Volume of distribution in terminal phase in cynomolgus monkey at 2.5 mg/kg, iv; format: ADME, organism-based, Macaca fascicularis; set-up: dose 2.5 mg/kg, route intravenous; conditions: in vivo, read-out: Vbeta
[18] = AUC in Sprague-Dawley rat at 5 mg/kg, po; format: ADME, organism-based; set-up: dose 5 mg/kg, route oral; conditions: plasma
Rattus norvegicus [19] = organism: Rattus norvegicus; test: Reduction in postprandial glucose excursion in Zucker rat measured as AUC glucose (0-240 min) relative to control; format: functional; set-up: scale not given: the % may be the effect or the level left; method in brief: as §1

Sequence of Cytochrome P450 2D6 (P10635 whole entry): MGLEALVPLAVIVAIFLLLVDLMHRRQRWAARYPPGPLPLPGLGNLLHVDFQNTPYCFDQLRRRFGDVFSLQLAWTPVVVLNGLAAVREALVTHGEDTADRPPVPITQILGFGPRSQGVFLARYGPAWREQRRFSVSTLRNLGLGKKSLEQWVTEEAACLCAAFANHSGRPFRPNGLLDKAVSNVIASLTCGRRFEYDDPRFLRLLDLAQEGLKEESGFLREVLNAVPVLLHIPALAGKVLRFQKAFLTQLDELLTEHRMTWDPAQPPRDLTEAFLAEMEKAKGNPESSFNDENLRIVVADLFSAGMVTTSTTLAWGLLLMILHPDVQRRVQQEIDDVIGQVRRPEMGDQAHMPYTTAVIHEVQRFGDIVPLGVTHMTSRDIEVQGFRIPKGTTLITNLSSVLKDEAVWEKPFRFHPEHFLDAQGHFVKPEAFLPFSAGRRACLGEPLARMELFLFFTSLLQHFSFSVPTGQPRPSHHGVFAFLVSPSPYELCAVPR
Sequence of Dipeptidyl peptidase 8 (Q6V1X1 whole entry): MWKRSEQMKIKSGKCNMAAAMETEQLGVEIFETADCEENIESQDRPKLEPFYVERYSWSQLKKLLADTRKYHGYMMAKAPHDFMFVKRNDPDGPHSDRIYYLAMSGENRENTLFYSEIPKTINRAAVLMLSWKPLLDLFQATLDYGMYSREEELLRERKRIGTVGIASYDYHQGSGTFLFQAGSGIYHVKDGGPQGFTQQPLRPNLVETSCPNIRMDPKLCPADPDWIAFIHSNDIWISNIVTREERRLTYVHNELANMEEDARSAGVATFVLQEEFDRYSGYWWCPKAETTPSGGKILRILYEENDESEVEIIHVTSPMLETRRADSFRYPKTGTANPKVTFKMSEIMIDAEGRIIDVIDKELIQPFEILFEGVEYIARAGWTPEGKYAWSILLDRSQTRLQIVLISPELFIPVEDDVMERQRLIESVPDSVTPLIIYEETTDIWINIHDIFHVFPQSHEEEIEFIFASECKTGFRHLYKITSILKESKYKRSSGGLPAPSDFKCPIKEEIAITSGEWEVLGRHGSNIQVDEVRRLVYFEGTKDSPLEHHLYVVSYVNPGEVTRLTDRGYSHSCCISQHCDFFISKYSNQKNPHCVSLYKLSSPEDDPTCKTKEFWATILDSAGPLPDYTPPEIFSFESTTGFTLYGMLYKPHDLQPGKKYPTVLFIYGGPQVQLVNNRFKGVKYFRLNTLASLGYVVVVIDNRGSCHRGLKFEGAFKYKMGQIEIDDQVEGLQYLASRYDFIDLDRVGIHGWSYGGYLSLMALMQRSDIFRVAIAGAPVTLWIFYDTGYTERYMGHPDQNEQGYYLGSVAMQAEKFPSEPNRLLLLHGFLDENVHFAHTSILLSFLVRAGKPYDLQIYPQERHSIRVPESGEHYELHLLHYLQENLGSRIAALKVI
Sequence of Dipeptidyl peptidase 4 (Rattus norvegicus) (P14740 whole entry, looked up): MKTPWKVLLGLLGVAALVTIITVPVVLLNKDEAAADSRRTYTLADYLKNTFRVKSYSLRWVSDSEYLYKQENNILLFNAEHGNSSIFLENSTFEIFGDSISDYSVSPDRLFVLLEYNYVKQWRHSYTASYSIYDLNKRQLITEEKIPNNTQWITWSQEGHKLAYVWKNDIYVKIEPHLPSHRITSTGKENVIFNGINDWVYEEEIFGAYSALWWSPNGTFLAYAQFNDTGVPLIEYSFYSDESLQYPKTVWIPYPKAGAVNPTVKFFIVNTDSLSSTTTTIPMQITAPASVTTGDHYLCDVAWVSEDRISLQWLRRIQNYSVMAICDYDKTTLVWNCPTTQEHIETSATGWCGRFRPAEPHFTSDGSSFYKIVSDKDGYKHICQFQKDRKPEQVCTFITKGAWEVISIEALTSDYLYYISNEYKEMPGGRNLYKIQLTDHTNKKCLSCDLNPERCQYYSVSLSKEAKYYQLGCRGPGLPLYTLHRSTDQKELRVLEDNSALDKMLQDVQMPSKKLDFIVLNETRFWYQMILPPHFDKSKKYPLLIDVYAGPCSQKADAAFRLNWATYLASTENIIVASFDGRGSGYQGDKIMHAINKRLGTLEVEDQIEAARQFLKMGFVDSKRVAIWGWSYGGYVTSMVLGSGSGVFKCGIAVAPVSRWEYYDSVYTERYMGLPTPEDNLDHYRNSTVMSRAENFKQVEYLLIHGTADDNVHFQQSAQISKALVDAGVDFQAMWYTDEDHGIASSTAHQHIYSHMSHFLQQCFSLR
Sequence of Cytochrome P450 3A4 (P08684 whole entry): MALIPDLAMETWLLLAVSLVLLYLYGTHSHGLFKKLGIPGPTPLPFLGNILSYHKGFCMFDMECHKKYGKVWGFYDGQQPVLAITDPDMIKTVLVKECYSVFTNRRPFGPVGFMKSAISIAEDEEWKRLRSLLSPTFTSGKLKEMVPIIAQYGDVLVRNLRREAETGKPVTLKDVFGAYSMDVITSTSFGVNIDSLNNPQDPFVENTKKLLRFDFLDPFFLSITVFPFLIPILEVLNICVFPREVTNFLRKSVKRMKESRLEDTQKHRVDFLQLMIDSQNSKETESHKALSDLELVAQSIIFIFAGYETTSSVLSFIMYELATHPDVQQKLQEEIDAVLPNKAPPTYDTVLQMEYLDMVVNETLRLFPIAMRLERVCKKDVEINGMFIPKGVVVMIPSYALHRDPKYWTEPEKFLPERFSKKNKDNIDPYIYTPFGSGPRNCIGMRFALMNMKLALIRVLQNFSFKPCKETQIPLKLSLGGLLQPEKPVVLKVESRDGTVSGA

Question: What does the source list for `C#C[C@H]1CC[C@@H](C#N)N1C(=O)CNC1(C)CCN(c2cc(C(=O)O)ccn2)CC1`?
Answer: inhibition [1]: 87%; IC50 (Cytochrome P450 2D6): > 30 µM; IC50 (Cytochrome P450 3A4): > 30 µM; AUC(0-t) at 24 h [2]: 39000 ng·h/mL; Ki (Dipeptidyl peptidase 2): > 30 µM; Activity (Rattus norvegicus [3]): 50%; AUC [4]: 2800 ng·h/mL; Activity (Canis familiaris): Active; Ki (Prolyl endopeptidase FAP): > 30 µM; AUC [5]: 580 ng·h/mL; Ki (Dipeptidyl peptidase 8): > 30 µM; Activity (Mus musculus): inactive; bioavailability [6]: 35.2%; half-life [7]: 4.7 h; Activity (Rattus norvegicus [8]): 60%; Cmax [9]: 140 ng/mL; Vd [10]: 8.5 L/kg; Activity (Rattus norvegicus [11]): Active; AUC [12]: 7600 ng·h/mL; Ki (Prolyl endopeptidase): > 30 µM; Activity (Rattus norvegicus [13]): 29 pM; Vd [14]: 6.7 L/kg; concentration at 4 h [15]: 18 ng/mL; half-life [16]: 2 h; Vd [17]: 1.3 L/kg; AUC [18]: 2100 ng·h/mL; Activity (Rattus norvegicus [19]): 50%
